Measured values published in ChEMBL document CHEMBL2321688, “Acyclic nucleoside phosphonates containing a second phosphonate group are potent inhibitors of 6-oxopurine phosphoribosyltransferases and have antimalarial activity” (J Med Chem, 2013).

Key:
[1] = Inhibition of Plasmodium vivax N-terminal hexahistidine-tagged HGPRT
Summary of the method: (§1)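 N-terminal hexa-histidine tagged enzymes purified to homogeneity by IMAC. Ki from Hanes' plots with guanine fixed at 60 μM and PRib-PP varied (2-1000 μM) according to Km(app); one concentration of each inhibitor.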

[2] = Inhibition of Plasmodium falciparum HGXPRT
Summary of the method: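 PfHGXPRT purified by a published procedure. Ki from Hanes' plots with guanine fixed at 60 μM and PRib-PP varied (2-1000 μM) according to Km(app); one concentration of each inhibitor.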

[3] = target: T1, Hypoxanthine-guanine phosphoribosyltransferase (Homo sapiens, UniProt P00492); test: Inhibition of human N-terminal hexahistidine-tagged HGPRT; summary of the method: as §1
T1 sequence (P00492 whole entry): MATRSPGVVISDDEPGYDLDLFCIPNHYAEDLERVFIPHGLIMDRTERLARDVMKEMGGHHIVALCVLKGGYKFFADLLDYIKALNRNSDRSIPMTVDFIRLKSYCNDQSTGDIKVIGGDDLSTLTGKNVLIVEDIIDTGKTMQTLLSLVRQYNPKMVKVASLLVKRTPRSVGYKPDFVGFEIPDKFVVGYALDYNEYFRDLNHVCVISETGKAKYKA

[4] = Cytotoxicity against thioguanine-resistant human C32TG cells harboring HGPRT deletion mutant assessed as inhibition of cell proliferation after 4 days by Coulter counter analysis; assay type: cell-based
Summary of the method: (§2)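 Cell proliferation in human A549 lung carcinoma, C32 melanoma and C32-TG (thioguanine-resistant, HGPRT-deficient C32 mutant) cells. Seeded at 7,500 (A549) or 15,000 (C32, C32-TG) cells per well; serial compound dilutions added 24 hr later. Four days at 37 °C, then trypsinized and counted by Coulter Counter. CC50 = concentration giving 50% proliferation versus untreated cells, by extrapolation; mean ± SEM of two or three independent tests.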

[5] = Cytotoxicity against human C32 cells assessed as inhibition of cell proliferation after 4 days by Coulter counter analysis; assay type: cell-based; summary of the method: as §2
[6] = Cytotoxicity against human A549 cells assessed as inhibition of cell proliferation after 4 days by Coulter counter analysis; assay type: cell-based; summary of the method: as §2
Plasmodium falciparum [7] = test: Antimalarial activity against chloroquine and pyrimethamine-resistant early trophozoite stage of Plasmodium falciparum W2 in human red blood cells assessed as [3H]hypoxanthine uptake after 96 hrs; assay type: functional, organism-based
Summary of the method: (§3)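 P. falciparum cultured in RPMI-1640-LPLF with 10% human plasma, sorbitol-synchronised; assay started with >90% rings at 0.5% parasitaemia, 2% haematocrit in hypoxanthine-free medium. Ten 2-fold serial dilutions for 96 h, [3H]-hypoxanthine (0.2 µCi/well) added at ~48 h. IC50 from non-linear regression of incorporation versus log concentration; three independent experiments, mean ± SD.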

Plasmodium falciparum [8] = test: Antimalarial activity against wild type early trophozoite stage of Plasmodium falciparum D6 in human red blood cells assessed as [3H]hypoxanthine uptake after 96 hrs; assay type: functional, organism-based; summary of the method: as §3

SMILES | Ki [1] [µM] | Ki [2] [µM] | Ki [3] [µM] | CC50 at 96 h [4] [µM] | CC50 at 96 h [5] [µM] | CC50 at 96 h [6] [µM] | IC50 (Plasmodium falciparum [7]) [µM] | IC50 (Plasmodium falciparum [8]) [µM]
O=c1[nH]cnc2c1ncn2CC(COCP(=O)(O)O)COCP(=O)(O)O | 2 | 5 | 1 | – | – | – | – | –
Nc1nc2c(ncn2CC(COCP(=O)(O)O)COCP(=O)(O)O)c(=O)[nH]1 | 0.6 | 0.07 | 0.03 | > 300 | > 300 | > 300 | – | –
Nc1nc2c(ncn2CC(COCCP(=O)(O)O)OCCP(=O)(O)O)c(=O)[nH]1 (centres undefined) | 0.7 | 0.5 | 0.6 | – | – | – | – | –
CCOC(=O)[C@H](C)NP(=O)(CCOCCn1cnc2c(=O)[nH]c(N)nc21)N[C@@H](C)C(=O)OCC | – | – | – | > 300 | > 300 | > 300 | 48 | 42
Nc1nc2c(ncn2C(COCP(=O)(O)O)COCP(=O)(O)O)c(=O)[nH]1 | 18 | 2 | 37 | – | – | – | – | –
CCCCCCCCCCCCCCCCOCCCOP(=O)(CCOCCn1cnc2c(=O)[nH]c(N)nc21)OCCCOCCCCCCCCCCCCCCCC | – | – | – | > 300 | > 300 | > 300 | 68 | 59
CCCCCCCCCCCCCCCCOCCCOP(=O)(O)CCOCCn1cnc2c(=O)[nH]c(N)nc21 | – | – | – | 36 | 61 | 61 | 4.7 | 7.6
CCOC(=O)[C@H](Cc1ccccc1)NP(=O)(COCC(COCP(=O)(N[C@@H](Cc1ccccc1)C(=O)OCC)N[C@@H](Cc1ccccc1)C(=O)OCC)Cn1cnc2c(=O)[nH]cnc21)N[C@@H](Cc1ccccc1)C(=O)OCC | – | – | – | 55 | 41 | 101 | 4 | 3.8
CCOC(=O)[C@H](Cc1ccccc1)NP(=O)(COCC(COCP(=O)(N[C@@H](Cc1ccccc1)C(=O)OCC)N[C@@H](Cc1ccccc1)C(=O)OCC)Cn1cnc2c(=O)[nH]c(N)nc21)N[C@@H](Cc1ccccc1)C(=O)OCC | – | – | – | 109 | 130 | > 300 | 7.1 | 9.7
Nc1nc2c(ncn2CCOCCP(=O)(O)O)c(=O)[nH]1 | – | – | – | > 300 | > 300 | > 300 | – | 242
